The source of these data is ChEMBL document CHEMBL1142419, “Antimycobacterial activities of novel 2-(sub)-3-fluoro/nitro-5,12-dihydro-5-oxobenzothiazolo[3,2-a]quinoline-6-carboxylic acid” (Bioorg Med Chem, 2008).

The MIC is the lowest concentration that inhibits growth of the organism. Higher therefore signals a less susceptible organism.

In brackets after ≈: the same amount, converted by molar mass.

In the experiment the test system is Mycobacterium tuberculosis. As to the kind of experiment: Antimycobacterial activity against multidrug-resistant Mycobacterium tuberculosis by agar dilution method. The class given is functional. A digest of the protocol:
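MIC by agar dilution on Middlebrook 7H11 agar supplemented with OADC, following an NCCLS-like procedure, run in duplicate. The MDR-TB clinical isolate was resistant to isoniazid, rifampicin, ethambutol and ofloxacin.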
(Agar dilution tests growth on a series of plates holding different concentrations.)
In the case of `O=C(O)c1c(=O)c2cc(F)c(N3CCC4(CC3)OCCO4)cc2n2c1sc1ccccc12`, the minimal inhibitory concentration (MIC) was 0.86 µM (≈ 0.391 µg/mL). In other words, the sub-micromolar range.
`CC(C)(C)NC(=O)C1c2ccccc2CCN1c1cc2c(cc1F)c(=O)c(C(=O)O)c1sc3ccccc3n12` (centres undefined) had an MIC of 1.43 µM (≈ 0.777 µg/mL).
The figure for `O=C(O)c1cn2c(n1)CN(c1cc3c(cc1F)c(=O)c(C(=O)O)c1sc4ccccc4n13)CC2` is 0.39 µM (≈ 0.187 µg/mL); for `CCN(CC)C(=O)C1CCCN(c2cc3c(cc2[N+](=O)[O-])c(=O)c(C(=O)O)c2sc4ccccc4n23)C1` (centres undefined) it is 0.75 µM (≈ 0.392 µg/mL); for `O=C(O)c1c(=O)c2cc([N+](=O)[O-])c(N3CCC(N4CCCCC4)CC3)cc2n2c1sc1ccccc12` it is 1.54 µM (≈ 0.78 µg/mL).
`CC(C)(C)OC(=O)NC1C2CN(c3cc4c(cc3[N+](=O)[O-])c(=O)c(C(=O)O)c3sc5ccccc5n34)CC21` (centres undefined) displayed an MIC of 0.73 µM (≈ 0.392 µg/mL).
The figure for `O=C(O)c1c(=O)c2cc([N+](=O)[O-])c(N3CCC(O)(c4ccc(Cl)cc4)CC3)cc2n2c1sc1ccccc12` is 2.84 µM (≈ 1.56 µg/mL); for `NNC(=O)c1ccncc1` [ISONIAZID] it is 45.6 µM (≈ 6.25 µg/mL); for `O=C(O)c1c(=O)c2cc(F)c(N3CCN(C(=O)C4COc5ccccc5O4)CC3)cc2n2c1sc1ccccc12` (centres undefined) it is 5.59 µM (≈ 3.13 µg/mL).
Then `CCN(CC)C(=O)C1CCCN(c2cc3c(cc2F)c(=O)c(C(=O)O)c2sc4ccccc4n23)C1` (centres undefined), with 0.08 µM (≈ 0.0396 µg/mL); and `O=C(O)c1c(=O)c2cc(F)c(N3CCC(O)(c4ccc(Cl)cc4)CC3)cc2n2c1sc1ccccc12`, with 0.36 µM (≈ 0.188 µg/mL); and `COc1cc2c(cc1OC)CN(c1cc3c(cc1F)c(=O)c(C(=O)O)c1sc4ccccc4n13)CC2`, with 3.09 µM (≈ 1.56 µg/mL).
Then `O=C(O)c1c(=O)c2cc(F)c(N3CCN(C(c4ccccc4)c4ccc(Cl)cc4)CC3)cc2n2c1sc1ccccc12` (centres undefined), with 0.65 µM (≈ 0.389 µg/mL); and `O=C(O)c1c(=O)c2cc(F)c(N3CCC(n4c(=O)[nH]c5cc(Cl)ccc54)CC3)cc2n2c1sc1ccccc12`, with 5.56 µM (≈ 3.13 µg/mL).
In the case of `O=C(O)c1c(=O)c2cc(F)c(N3CCSCC3)cc2n2c1sc1ccccc12`, the MIC is 7.55 µM (≈ 3.13 µg/mL). The MIC values of the last two compounds are within 1.5-fold of each other.
The figure for `O=C(O)c1cn2c(n1)CN(c1cc3c(cc1[N+](=O)[O-])c(=O)c(C(=O)O)c1sc4ccccc4n13)CC2` is 0.77 µM (≈ 0.389 µg/mL); for `O=C(O)c1c(=O)c2cc([N+](=O)[O-])c(N3CCC4(CC3)OCCO4)cc2n2c1sc1ccccc12` it is 0.39 µM (≈ 0.188 µg/mL); for `COc1cc2c(cc1OC)CN(c1cc3c(cc1[N+](=O)[O-])c(=O)c(C(=O)O)c1sc4ccccc4n13)CC2` it is 2.93 µM (≈ 1.56 µg/mL).
The figure for `CC(C)(C)OC(=O)NC1C2CN(c3cc4c(cc3F)c(=O)c(C(=O)O)c3sc5ccccc5n34)CC21` (centres undefined) is 0.18 µM (≈ 0.0917 µg/mL); for `O=C(O)c1c(=O)c2cc(F)c(N3CCC(N4CCCCC4)CC3)cc2n2c1sc1ccccc12` it is 0.19 µM (≈ 0.0911 µg/mL).
Then `COc1c(N2CCNC(C)C2)c(F)cc2c(=O)c(C(=O)O)cn(C3CC3)c12` (centres undefined) [GATIFLOXACIN], with 8.34 µM (≈ 3.13 µg/mL); and `O=C(O)c1c(=O)c2cc(F)c(N3CCN(Cc4ccc5c(c4)OCO5)CC3)cc2n2c1sc1ccccc12`, with 5.89 µM (≈ 3.13 µg/mL).
As for `Cc1onc(-c2c(F)cccc2F)c1C(=O)N1CCN(c2cc3c(cc2F)c(=O)c(C(=O)O)c2sc4ccccc4n23)CC1`, it took 5.06 µM (≈ 3.13 µg/mL) to inhibit growth (MIC).
The figure for `CC(C)(C)NC(=O)C1c2ccccc2CCN1c1cc2c(cc1[N+](=O)[O-])c(=O)c(C(=O)O)c1sc3ccccc3n12` (centres undefined) is 5.49 µM (≈ 3.13 µg/mL).
